Measurements from ChEMBL document CHEMBL5661979, “Pharmacological inhibition of BMK1 suppresses tumor growth through promyelocytic leukemia protein” (Cancer Cell, 2010).

Assays:
[1] = Inhibition of SRPK1/2 in human HeLa cells lysate at 2 uM pre incubated for 15 mins followed by ADP acyl phosphate probe addition and measured after 10 mins by LC-MS/MS analysis relative to control; settings: 25 min, condition cancer
[2] = Plasma concentration in C57Bl/6 mouse at 50 mg/kg, ip administered for 13 day and measured 8 hr post last dose by LC-MS/MS analysis; format: ADME, organism-based
[3] = molecular target: Serine/threonine-protein kinase Nek8 (Homo sapiens) (UniProt Q86SG6); assay: Inhibition of NEK8 in human HeLa cells lysate at 2 uM pre incubated for 15 mins followed by ADP acyl phosphate probe addition and measured after 10 mins by LC-MS/MS analysis relative to control; format: subcellular; settings: time 25.0 min
Chain of Serine/threonine-protein kinase Nek8 (Homo sapiens) (Q86SG6 whole entry): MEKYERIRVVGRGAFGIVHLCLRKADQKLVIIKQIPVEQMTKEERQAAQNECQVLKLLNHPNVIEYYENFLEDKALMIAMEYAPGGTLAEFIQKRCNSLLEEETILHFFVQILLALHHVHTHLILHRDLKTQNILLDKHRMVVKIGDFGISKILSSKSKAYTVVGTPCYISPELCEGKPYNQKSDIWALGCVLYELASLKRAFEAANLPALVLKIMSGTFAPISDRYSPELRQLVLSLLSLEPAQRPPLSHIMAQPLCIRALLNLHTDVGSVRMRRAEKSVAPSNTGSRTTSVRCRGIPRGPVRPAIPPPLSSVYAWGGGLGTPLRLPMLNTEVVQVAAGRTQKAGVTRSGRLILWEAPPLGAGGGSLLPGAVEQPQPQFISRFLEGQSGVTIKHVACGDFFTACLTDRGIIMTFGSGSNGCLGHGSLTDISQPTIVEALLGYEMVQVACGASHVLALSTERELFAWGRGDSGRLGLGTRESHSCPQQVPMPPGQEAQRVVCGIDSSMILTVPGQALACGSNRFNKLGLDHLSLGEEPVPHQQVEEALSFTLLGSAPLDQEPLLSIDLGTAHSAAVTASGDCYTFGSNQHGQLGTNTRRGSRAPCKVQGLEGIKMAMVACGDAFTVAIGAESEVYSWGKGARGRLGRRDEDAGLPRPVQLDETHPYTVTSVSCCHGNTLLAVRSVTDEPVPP

RPS6KA1/RPS6KA2/RPS6KA3 = RPS6KA1/RPS6KA2/RPS6KA3 (Homo sapiens, UniProt P51812+Q15349+Q15418); assay: Inhibition of RSK1/2/3 in human HeLa cells lysate pre incubated for 15 mins followed by ATP acyl phosphate probe addition and measured after 10 mins by LC-MS/MS analysis; format: subcellular
[4] = molecular target: Interferon-induced, double-stranded RNA-activated protein kinase (Homo sapiens, UniProt P19525); assay: Inhibition of PKR in human HeLa cells lysate at 2 uM pre incubated for 15 mins followed by ATP acyl phosphate probe addition and measured after 10 mins by LC-MS/MS analysis relative to control; format: subcellular; settings: time 25.0 min
[5] = molecular target: T1, Phosphatidylinositol 5-phosphate 4-kinase type-2 alpha (Homo sapiens, UniProt P48426); assay: Inhibition of PIP5K2A LIP1 site in human HeLa cells lysate pre incubated for 15 mins followed by ADP acyl phosphate probe addition and measured after 10 mins by LC-MS/MS analysis; format: subcellular
T1 sequence (P48426 whole entry): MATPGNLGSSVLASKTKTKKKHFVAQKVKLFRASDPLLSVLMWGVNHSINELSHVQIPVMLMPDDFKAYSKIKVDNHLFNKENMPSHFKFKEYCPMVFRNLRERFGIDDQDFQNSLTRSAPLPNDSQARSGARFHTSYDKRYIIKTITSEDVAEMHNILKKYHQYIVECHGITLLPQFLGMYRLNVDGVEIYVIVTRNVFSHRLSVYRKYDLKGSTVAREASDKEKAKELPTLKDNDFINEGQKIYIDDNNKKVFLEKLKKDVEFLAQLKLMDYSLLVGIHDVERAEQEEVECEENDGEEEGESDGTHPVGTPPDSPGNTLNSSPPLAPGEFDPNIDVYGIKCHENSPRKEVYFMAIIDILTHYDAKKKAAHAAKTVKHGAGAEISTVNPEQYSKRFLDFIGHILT

[6] = molecular target: DNA-dependent protein kinase catalytic subunit (Homo sapiens, UniProt P78527); assay: Inhibition of PRKDC in human HeLa cells lysate at 2 uM pre incubated for 15 mins followed by ATP acyl phosphate probe addition and measured after 10 mins by LC-MS/MS analysis relative to control; format: subcellular; settings: time 25.0 min
Insulin receptor [7] = molecular target: T2, Insulin receptor (Homo sapiens, UniProt P06213); assay: Inhibition of INSR in human HeLa cells lysate pre incubated for 15 mins followed by ADP acyl phosphate probe addition and measured after 10 mins by LC-MS/MS analysis; format: subcellular
T2 sequence (P06213 28-758 limits assumed): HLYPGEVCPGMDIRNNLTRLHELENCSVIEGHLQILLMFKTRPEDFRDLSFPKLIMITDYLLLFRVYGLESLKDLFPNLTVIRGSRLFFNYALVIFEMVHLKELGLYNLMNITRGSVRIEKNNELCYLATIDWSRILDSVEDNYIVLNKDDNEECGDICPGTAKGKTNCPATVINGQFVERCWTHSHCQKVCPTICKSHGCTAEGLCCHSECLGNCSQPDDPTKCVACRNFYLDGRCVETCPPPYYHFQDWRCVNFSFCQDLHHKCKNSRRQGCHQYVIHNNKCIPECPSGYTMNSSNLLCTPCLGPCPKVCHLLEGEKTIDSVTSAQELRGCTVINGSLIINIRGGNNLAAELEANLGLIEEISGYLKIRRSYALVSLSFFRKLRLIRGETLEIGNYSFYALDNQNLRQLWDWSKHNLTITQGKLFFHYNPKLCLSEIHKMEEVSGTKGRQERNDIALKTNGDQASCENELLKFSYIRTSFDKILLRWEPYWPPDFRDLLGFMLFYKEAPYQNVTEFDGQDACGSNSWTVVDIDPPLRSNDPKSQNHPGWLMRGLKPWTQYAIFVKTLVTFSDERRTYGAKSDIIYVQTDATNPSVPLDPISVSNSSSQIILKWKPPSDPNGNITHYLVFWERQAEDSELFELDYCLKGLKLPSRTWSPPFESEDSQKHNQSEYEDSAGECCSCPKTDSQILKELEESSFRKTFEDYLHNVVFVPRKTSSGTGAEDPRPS
T2 sequence (P06213 763-1382 limits assumed): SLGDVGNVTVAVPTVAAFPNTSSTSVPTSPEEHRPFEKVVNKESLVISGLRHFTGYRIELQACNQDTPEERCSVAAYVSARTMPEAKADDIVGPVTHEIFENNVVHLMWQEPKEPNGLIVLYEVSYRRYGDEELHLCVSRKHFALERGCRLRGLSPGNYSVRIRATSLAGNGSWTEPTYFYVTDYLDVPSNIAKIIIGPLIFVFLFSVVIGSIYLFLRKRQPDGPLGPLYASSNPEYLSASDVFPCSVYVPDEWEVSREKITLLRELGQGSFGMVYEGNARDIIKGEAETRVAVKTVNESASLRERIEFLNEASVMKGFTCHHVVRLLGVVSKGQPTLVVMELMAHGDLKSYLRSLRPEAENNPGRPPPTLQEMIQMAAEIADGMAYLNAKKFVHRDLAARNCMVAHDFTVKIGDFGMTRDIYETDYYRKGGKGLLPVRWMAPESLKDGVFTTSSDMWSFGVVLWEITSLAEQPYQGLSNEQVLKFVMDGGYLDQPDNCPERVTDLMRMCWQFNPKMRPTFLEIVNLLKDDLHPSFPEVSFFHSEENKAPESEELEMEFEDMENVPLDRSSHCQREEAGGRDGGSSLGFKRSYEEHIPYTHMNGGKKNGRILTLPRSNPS

[8] = molecular target: Serine/threonine-protein kinase TAO2 (Homo sapiens, UniProt Q9UL54); assay: Inhibition of TAO2 in human HeLa cells lysate pre incubated for 15 mins followed by ATP acyl phosphate probe addition and measured after 10 mins by LC-MS/MS analysis; format: subcellular
Chain of Serine/threonine-protein kinase TAO2 (Q9UL54 whole entry): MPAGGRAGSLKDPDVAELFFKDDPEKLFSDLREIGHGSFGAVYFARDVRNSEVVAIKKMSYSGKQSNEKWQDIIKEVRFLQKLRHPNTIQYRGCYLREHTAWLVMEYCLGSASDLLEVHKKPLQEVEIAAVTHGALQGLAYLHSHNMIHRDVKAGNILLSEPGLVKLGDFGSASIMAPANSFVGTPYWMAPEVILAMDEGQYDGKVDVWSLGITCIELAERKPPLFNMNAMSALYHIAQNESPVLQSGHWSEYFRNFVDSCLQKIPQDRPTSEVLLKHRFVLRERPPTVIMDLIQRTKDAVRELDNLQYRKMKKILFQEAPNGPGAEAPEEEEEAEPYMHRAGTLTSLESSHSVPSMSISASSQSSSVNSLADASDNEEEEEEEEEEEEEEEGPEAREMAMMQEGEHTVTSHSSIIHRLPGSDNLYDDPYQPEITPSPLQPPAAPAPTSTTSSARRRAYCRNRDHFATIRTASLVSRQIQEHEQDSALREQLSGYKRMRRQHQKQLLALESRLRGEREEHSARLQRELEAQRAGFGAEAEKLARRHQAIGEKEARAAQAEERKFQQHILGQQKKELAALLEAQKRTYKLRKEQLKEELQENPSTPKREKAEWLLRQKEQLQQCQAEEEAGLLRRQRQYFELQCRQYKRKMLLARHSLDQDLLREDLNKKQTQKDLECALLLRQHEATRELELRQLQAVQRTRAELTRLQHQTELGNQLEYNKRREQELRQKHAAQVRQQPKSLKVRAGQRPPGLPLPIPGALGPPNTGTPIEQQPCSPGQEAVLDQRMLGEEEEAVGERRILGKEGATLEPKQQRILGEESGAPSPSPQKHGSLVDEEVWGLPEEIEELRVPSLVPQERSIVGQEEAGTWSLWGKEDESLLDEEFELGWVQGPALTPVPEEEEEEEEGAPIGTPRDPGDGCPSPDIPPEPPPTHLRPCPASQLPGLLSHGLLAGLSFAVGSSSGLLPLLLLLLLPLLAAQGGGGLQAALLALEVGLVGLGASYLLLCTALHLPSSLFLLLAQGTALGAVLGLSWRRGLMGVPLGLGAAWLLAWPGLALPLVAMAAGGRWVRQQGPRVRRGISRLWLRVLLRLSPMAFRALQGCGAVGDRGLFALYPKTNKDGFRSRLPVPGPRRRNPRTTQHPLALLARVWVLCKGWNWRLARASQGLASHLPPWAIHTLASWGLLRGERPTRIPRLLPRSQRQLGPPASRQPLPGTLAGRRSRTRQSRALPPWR

[9] = molecular target: T3, Dual specificity mitogen-activated protein kinase kinase 1 (Homo sapiens, UniProt Q02750); assay: Inhibition of MAP2K1 in human HeLa cells lysate at 10 uM pre incubated for 15 mins followed by ATP acyl phosphate probe addition and measured after 10 mins by LC-MS/MS analysis relative to control; format: subcellular; settings: time 25.0 min
T3 sequence (Q02750 whole entry): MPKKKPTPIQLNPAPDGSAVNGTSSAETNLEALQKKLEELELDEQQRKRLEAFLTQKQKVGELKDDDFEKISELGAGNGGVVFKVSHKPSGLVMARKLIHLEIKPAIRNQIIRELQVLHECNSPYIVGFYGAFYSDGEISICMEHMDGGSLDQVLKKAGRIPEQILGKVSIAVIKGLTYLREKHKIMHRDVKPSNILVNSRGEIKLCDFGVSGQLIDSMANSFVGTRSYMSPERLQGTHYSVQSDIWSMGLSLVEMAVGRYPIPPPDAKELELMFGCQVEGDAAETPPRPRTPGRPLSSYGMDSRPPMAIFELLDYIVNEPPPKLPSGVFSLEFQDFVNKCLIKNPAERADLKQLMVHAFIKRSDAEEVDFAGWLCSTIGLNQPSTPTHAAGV

[10] = molecular target: Dual specificity mitogen-activated protein kinase kinase; MEK1/2 (Homo sapiens, UniProt P36507+Q02750); assay: Inhibition of MAP2K1/MAP2K2 in human HeLa cells lysate pre incubated for 15 mins followed by ADP acyl phosphate probe addition and measured after 10 mins by LC-MS/MS analysis; format: subcellular
Insulin receptor [11] = molecular target: T2, Insulin receptor; assay: Inhibition of INSR in human HeLa cells lysate at 50 uM pre incubated for 15 mins followed by ADP acyl phosphate probe addition and measured after 10 mins by LC-MS/MS analysis relative to control; format: subcellular; settings: time 25.0 min
[12] = molecular target: Serine/threonine-protein kinase Aurora (Homo sapiens, UniProt Q96GD4+Q9UQB9+O14965); assay: Inhibition of AurA/AurB/AurC in human HeLa cells lysate at 2 uM pre incubated for 15 mins followed by ATP acyl phosphate probe addition and measured after 10 mins by LC-MS/MS analysis relative to control; format: subcellular; settings: time 25.0 min
Procedure, shortened: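 KiNativ-type profiling in HeLa lysate (5 mg/mL total protein). Lysate preincubated 15 min with inhibitor at 50, 10, 2, 0.8 or 0 μM, then ATP or ADP acylphosphate probe added (5 μM final) for 10 min. Reaction stopped with urea and analysed by targeted MS, using up to four fragment ions per kinase peptide-probe conjugate. % inhibition calculated against untreated lysate. Duplicate reactions.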

[13] = Inhibition of PCTAIRE2/3 in human HeLa cells lysate at 10 uM pre incubated for 15 mins followed by ADP acyl phosphate probe addition and measured after 10 mins by LC-MS/MS analysis relative to control; settings: 25 min, condition cancer
[14] = molecular target: Mitogen-activated protein kinase 14 (Homo sapiens, UniProt Q16539); assay: Inhibition of p38a in human HeLa cells lysate at 50 uM pre incubated for 15 mins followed by ATP acyl phosphate probe addition and measured after 10 mins by LC-MS/MS analysis relative to control; format: subcellular; settings: time 25.0 min
Chain of Mitogen-activated protein kinase 14 (Q16539 whole entry): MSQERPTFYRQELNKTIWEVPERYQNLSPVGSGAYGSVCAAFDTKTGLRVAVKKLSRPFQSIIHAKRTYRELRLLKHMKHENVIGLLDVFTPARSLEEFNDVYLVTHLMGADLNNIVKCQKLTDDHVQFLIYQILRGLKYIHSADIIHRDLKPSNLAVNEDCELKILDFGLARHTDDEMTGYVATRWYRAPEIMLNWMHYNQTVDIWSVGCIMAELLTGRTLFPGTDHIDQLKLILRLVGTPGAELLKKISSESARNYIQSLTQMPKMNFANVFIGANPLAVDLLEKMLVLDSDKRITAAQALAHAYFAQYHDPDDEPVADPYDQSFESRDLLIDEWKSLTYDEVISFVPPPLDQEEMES

[15] = Toxicity in C57Bl/6 mouse assessed as body weight at 50 mg/kg, ip for 14 days (reference value: 0.2 to 0.208 kg); format: organism-based; settings: in vivo, 336 h, time 14 day
[16] = molecular target: T4, Tyrosine-protein kinase Fer (Homo sapiens, UniProt P16591); assay: Inhibition of FER in human HeLa cells lysate at 2 uM pre incubated for 15 mins followed by ATP acyl phosphate probe addition and measured after 10 mins by LC-MS/MS analysis relative to control; format: subcellular; settings: time 25.0 min
T4 sequence (P16591 whole entry, looked up): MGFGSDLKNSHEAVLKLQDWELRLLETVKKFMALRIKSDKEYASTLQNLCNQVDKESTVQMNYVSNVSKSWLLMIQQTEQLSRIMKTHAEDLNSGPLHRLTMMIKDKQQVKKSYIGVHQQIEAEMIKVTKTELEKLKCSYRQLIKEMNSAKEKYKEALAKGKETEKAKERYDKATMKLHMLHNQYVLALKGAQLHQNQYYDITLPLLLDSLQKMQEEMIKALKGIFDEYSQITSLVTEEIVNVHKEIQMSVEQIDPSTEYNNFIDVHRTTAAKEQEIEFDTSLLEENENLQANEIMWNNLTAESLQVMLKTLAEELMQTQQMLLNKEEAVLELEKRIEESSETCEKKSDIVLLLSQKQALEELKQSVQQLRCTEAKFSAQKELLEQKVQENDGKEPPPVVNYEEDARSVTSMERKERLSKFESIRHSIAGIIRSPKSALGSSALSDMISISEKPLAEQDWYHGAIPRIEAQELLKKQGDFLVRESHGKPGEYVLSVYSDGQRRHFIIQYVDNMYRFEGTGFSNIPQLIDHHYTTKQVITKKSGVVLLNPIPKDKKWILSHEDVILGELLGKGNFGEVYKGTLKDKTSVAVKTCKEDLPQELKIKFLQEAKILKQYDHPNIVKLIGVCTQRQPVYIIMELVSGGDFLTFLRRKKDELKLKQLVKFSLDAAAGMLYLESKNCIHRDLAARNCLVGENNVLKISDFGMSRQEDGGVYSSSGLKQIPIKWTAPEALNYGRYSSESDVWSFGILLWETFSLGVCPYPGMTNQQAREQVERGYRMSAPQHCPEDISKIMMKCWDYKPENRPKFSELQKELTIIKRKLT

[17] = molecular target: T5, EKC/KEOPS complex subunit TP53RK (Homo sapiens) (UniProt Q96S44); assay: Inhibition of PRPK in human HeLa cells lysate at 10 uM pre incubated for 15 mins followed by ATP acyl phosphate probe addition and measured after 10 mins by LC-MS/MS analysis relative to control; format: subcellular; settings: time 25.0 min
T5 sequence (whole entry): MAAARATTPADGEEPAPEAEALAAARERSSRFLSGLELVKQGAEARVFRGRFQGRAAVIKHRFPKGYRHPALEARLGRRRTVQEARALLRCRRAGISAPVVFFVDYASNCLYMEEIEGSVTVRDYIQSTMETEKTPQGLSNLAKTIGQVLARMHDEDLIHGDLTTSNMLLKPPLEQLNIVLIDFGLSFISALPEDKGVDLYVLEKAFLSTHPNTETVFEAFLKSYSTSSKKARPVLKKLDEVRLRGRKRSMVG

[18] = molecular target: T3, Dual specificity mitogen-activated protein kinase kinase 1; assay: Inhibition of MAP2K1 in human HeLa cells lysate at 50 uM pre incubated for 15 mins followed by ATP acyl phosphate probe addition and measured after 10 mins by LC-MS/MS analysis relative to control; format: subcellular; settings: time 25.0 min
[19] = molecular target: T4, Tyrosine-protein kinase Fer; assay: Inhibition of FER in human HeLa cells lysate at 10 uM pre incubated for 15 mins followed by ATP acyl phosphate probe addition and measured after 10 mins by LC-MS/MS analysis relative to control; format: subcellular; settings: time 25.0 min

Which results are given for `CCOc1cc(N2CCC(O)CC2)ccc1Nc1ncc2c(n1)N(C)c1ccccc1C(=O)N2C`?
inhibition at 2 µM [1]: 12.7%; concentration at 312 h [2]: 11.1 µM; inhibition [3]: 30.2%; IC50 (RPS6KA1/RPS6KA2/RPS6KA3): > 50 µM; inhibition [4]: -2.6%; IC50 [5]: > 50 µM; inhibition [6]: 0.6%; IC50 (Insulin receptor [7]): > 50 µM; IC50 [8]: > 50 µM; inhibition [9]: -1.9%; IC50 [10]: > 50 µM; inhibition (Insulin receptor [11]): -6.5%; inhibition [12]: -5.8%; inhibition at 10 µM [13]: -4.4%; inhibition [14]: 31.4%; Activity [15]: 0.02 kg; inhibition [16]: 8%; inhibition [17]: -9.7%; inhibition [18]: -7.3%; inhibition [19]: 0%
